The text below walks through data of ChEMBL document CHEMBL1139386, “Discovery of novel CB2 receptor ligands by a pharmacophore-based virtual screening workflow” (J Med Chem, 2009).

Usually Ki stands for the equilibrium dissociation constant of an inhibitor or competing ligand from its target. A word on the EC50: it is the concentration at which the effect is half-maximal.

Test [1] addresses T1, Cannabinoid receptor 1 (Homo sapiens, UniProt P21554). The experiment in a line: Displacement of [3H]CP-55940 from human recombinant CB1 receptor.
For the next test, the species on record is Homo sapiens. The experiment in a line: Selectivity ratio of Ki for human CB1 receptor to Ki for human CB2 receptor. Summed up:
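Ki ratio from radioligand displacement on membranes overexpressing human CB1 (7.16 µg, 0.39 nM radioligand) or CB2 (3.8 µg, 0.11 nM radioligand). Incubation 90 min at 30 °C in Tris/EGTA/MgCl2/BSA buffer, pH 7.4, then GF/C filtration and scintillation counting; nonspecific binding with 10 µM reference ligand. IC50 from Hill plots; three independent experiments in triplicate.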

Test [2] concerns the target T2, Cannabinoid receptor 2 (Homo sapiens, UniProt P34972). The experiment in a line: Displacement of [3H]CP-55940 from human recombinant CB2 receptor. A digest of the protocol:
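Membranes from cells recombinantly overexpressing CB2 (Bmax 4.7 pmol/mg protein), 3.8 µg, in binding buffer (50 mM Tris-HCl, 2.5 mM EGTA, 5 mM MgCl2, 0.5 mg/mL fatty-acid-free BSA, pH 7.4) with 0.11 nM radioligand. Compounds were tested at varying concentrations, with nonspecific binding defined by 10 µM reference ligand. Incubation was 90 min at 30 °C, followed by PEI-soaked GF/C filtration and scintillation counting. Data were normalized and Hill-linearized to give IC50 and Ki (three experiments, triplicate).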

For test [3], the target named is T1, Cannabinoid receptor 1. The experiment in a line: Binding affinity to CB1 receptor.
Test [4] can be described thus: Selectivity ratio of Ki for CB1 receptor to Ki for CB2 receptor.
Test [5] has as its target T2, Cannabinoid receptor 2. The experiment in a line: Binding affinity to CB2 receptor.
Test [6] deals with T2, Cannabinoid receptor 2. The experiment in a line: Agonist activity at human CB2 receptor expressed in CHO-K1 cells assessed as forskolin-stimulated cAMP release. In kind it is functional, cell-based. Particulars: filed as partial agonist. Summed up: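 CHO-K1 cells expressing hCB2, plated at 3×10^5 cells/mL overnight, were preincubated 10 min in supplement-free RPMI 1640 with 500 µM IBMX. Test compounds were added at several concentrations for 30 min at 37 °C, then 20 µM forskolin for a further 30 min at 37 °C. Intracellular cAMP was read by EFC chemiluminescence, with a high-affinity CB ligand as positive control.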

T2 sequence (P34972 whole entry): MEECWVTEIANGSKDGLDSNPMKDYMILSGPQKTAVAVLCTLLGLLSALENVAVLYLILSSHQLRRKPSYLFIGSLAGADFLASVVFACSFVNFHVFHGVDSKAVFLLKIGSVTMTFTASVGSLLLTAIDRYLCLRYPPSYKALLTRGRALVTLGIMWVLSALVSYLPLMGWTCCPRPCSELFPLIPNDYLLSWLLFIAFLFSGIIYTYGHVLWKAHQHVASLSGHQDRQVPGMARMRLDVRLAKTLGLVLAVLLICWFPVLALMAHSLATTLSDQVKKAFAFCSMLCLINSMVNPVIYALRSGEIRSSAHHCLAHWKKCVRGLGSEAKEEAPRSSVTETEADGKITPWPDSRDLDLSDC
T1 sequence (P21554 whole entry): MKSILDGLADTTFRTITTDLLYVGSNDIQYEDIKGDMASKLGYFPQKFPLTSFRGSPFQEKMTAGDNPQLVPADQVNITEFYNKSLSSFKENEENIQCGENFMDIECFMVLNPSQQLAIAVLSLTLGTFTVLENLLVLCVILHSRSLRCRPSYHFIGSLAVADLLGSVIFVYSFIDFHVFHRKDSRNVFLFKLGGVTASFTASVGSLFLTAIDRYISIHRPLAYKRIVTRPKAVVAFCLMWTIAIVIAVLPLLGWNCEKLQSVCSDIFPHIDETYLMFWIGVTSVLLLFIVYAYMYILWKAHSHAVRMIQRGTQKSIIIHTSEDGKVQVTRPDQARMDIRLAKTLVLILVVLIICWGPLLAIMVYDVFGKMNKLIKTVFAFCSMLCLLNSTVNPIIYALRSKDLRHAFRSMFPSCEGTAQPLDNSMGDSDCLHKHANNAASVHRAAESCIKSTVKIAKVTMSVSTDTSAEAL

`CCCCCCC(C)(C)c1cc(OC)c([C@@]2(O)CCC[C@@H](C)C2)c(OC)c1`: the Ki was found to be 5060 nM at Cannabinoid receptor 1 [1] and 23 nM at Cannabinoid receptor 2 [2]. In addition, the Ratio Ki in the test filed under Homo sapiens stood at 220.
As for `CCCCCn1c(C)c(C(=O)c2c(OC)ccc3ccccc23)c2ccccc21`, the Ki at Cannabinoid receptor 1 [1] was found to be 1380 nM. Further, the Ratio Ki in the test listed under Homo sapiens worked out at 34.
In the case of `CC(=O)n1c2c(c3cc(C(=O)N4CCC(C)CC4)ccc31)CN(C1CCCC1)C2`, the Ratio Ki in the test filed under Homo sapiens stood at 26.
The same measure, in the same setting: in the case of `CC1CCN(C(=O)c2ccc3c(c2)c2c(n3S(C)(=O)=O)CN(C3CCCC3)C2)CC1` it was 35.
For the molecule `CCCCCCC(C)(C)c1cc(OC)c([C@H]2C=C(CO)[C@@H]3C[C@H]2C3(C)C)c(OC)c1`, the affinity at Cannabinoid receptor 1 [3] corresponds to a Ki of 10000 nM.
For `CCCN1Cc2c(n(S(=O)(=O)CC)c3ccc(C(=O)N4CCC(C)CC4)cc23)C1`, the Ratio Ki in the test filed under Homo sapiens was 54.
`CCCCCn1cc(C(=O)c2cc3ccccc3cc2OC)c2ccccc21`: the values for the inhibition constant Ki at Cannabinoid receptor 1 [3] and on Cannabinoid receptor 2 [5] were 381 nM and 7.2 nM, respectively. The Ratio Ki in test [4] was found to be 53.
In the case of `CCCCCC(C)(C)c1cc(OC)c2c(c1)OC(C)(C)[C@@H]1CCC(C)=C[C@@H]21`, the Ratio Ki in the test filed under Homo sapiens was found to be 174.
On the same count and under the same terms, in the case of `COc1ccc2c(c1)c(CN1CCOCC1)c(C)n2C(=O)c1cccc(Cl)c1Cl` it was 153.
As for `CCCCCCC(C)(C)c1cc(O)c2c(c1)oc(=O)c1ccc(O)cc12`, the results for the Ki on Cannabinoid receptor 1 [1] and on Cannabinoid receptor 2 [2] were 400 nM and 0.82 nM, respectively. The Ratio Ki in the test listed under Homo sapiens is 488.
With `CCCn1cc(C(=O)c2ccc(C)c3ccccc23)c2ccccc21`, at Cannabinoid receptor 1 [1], the inhibition constant Ki turned out to be 1050 nM. Moreover, in the test filed under Homo sapiens, the Ratio Ki was 173.
With `CCc1ccccc1NC(=O)CSc1nnc(-c2ccccc2OC)n1-c1ccccc1`, the Ki on Cannabinoid receptor 1 [1] was more than 50 nM; at Cannabinoid receptor 2 [2], 2.1 nM. Moreover, the Ratio Ki in the test filed under Homo sapiens was more than 23.
`CN1CCCC[C@@H]1Cn1cc(C(=O)c2cc([N+](=O)[O-])ccc2I)c2ccccc21`: the inhibition constant (Ki) on Cannabinoid receptor 1 [3] was found to be 5000 nM; at Cannabinoid receptor 2 [5], 15.1 nM. Moreover, the Ratio Ki in test [4] came to 331.
As for `CCOc1ccc(N(CC(=O)N[C@@H](C)CC)S(=O)(=O)c2ccc(Br)cc2)cc1`, the Ki at Cannabinoid receptor 1 [1] is more than 50 nM; at Cannabinoid receptor 2 [2], less than 25 nM. Also, the Ratio Ki in the test filed under Homo sapiens was more than 2.
Take `CCCn1c(C)c(C(=O)c2cccc3cc(OC)ccc23)c2ccccc21`: the Ki on Cannabinoid receptor 1 [1] is more than 10000 nM. In the test filed under Homo sapiens, the Ratio Ki was more than 333.
`CCCCCN(CCCCC)C(=O)c1ccccc1C(=O)Nc1ccc(Br)cc1`: the Ki on Cannabinoid receptor 1 [1] is more than 50 nM; on Cannabinoid receptor 2 [2], less than 25 nM. Further, the Ratio Ki in the test filed under Homo sapiens is more than 2.
As to `CCCCCCc1cc(O)c2c(c1)OC(C)(C)C1=C2CCN(C)C1`, the results for the inhibition constant (Ki) at Cannabinoid receptor 1 [1] and at Cannabinoid receptor 2 [2] were more than 50 nM and 1.78 nM, respectively. Further, the Activity result on Cannabinoid receptor 2 [6] is “Partial agonist”. Besides, in the test listed under Homo sapiens, the Ratio Ki is more than 27.
For the molecule `Cc1cccc(-c2nnc(SCC(=O)NC3CCCCC3)n2Cc2ccccc2)c1`, the Ki on Cannabinoid receptor 1 [1] is more than 50 nM; on Cannabinoid receptor 2 [2], less than 25 nM. Moreover, the Ratio Ki in the test filed under Homo sapiens is more than 2.
The like results for `COc1ccc(OC)c(N(CC(=O)NCc2ccncc2)S(=O)(=O)c2ccc(C)cc2)c1` were, in that order, more than 50 nM, 1.35 nM and more than 37.
Turning to `CCS(=O)(=O)n1c2c(c3cc(C(=O)N4CCC(OC)CC4)ccc31)CN(C1CCCC1)C2`, the Ratio Ki in the test filed under Homo sapiens is 77.
In the case of `CCCC(C)(C)c1ccc2c(c1)OC(C)(C)[C@@H]1CC=C(C)C[C@@H]21`, the inhibitory constant (Ki) on Cannabinoid receptor 1 [3] is 677 nM; at Cannabinoid receptor 1 [1] it was 0.797 nM; on Cannabinoid receptor 2 [2] it was 0.023 nM; on Cannabinoid receptor 2 [5], 3.4 nM. For the same molecule, the figures for the Ratio Ki (in test [4]; in the test listed under Homo sapiens) were 199 and 35, respectively.
Consider `CCCCCCC(C)(C)c1cc(OC)c(C2(O)CCOCC2)c(OC)c1`, for which the Ki is more than 10000 nM at Cannabinoid receptor 1 [1] and 342 nM on Cannabinoid receptor 2 [2]. Moreover, the Ratio Ki in the test listed under Homo sapiens is more than 29.
The like results for `CCCCSc1nc2c(c(=O)n1CCc1ccccc1)C1(CCCC1)Cc1ccccc1-2` were, in that order, more than 50 nM, less than 25 nM and more than 2.
Consider `O=C(NCC1CCOCC1)c1cnc(Nc2ccc(Cl)cc2Cl)nc1C(F)(F)F` [GW842166X], for which the EC50 on Cannabinoid receptor 1 [1] was more than 30000 nM. Further, the Ratio Ki in the test listed under Homo sapiens is more than 600.
With `COc1ccc2c(c1)c(CC(=O)N1CCOCC1)c(C)n2C(=O)c1cccc(Cl)c1Cl`, the Ratio Ki in the test listed under Homo sapiens stood at 146.
For `COc1ccc2c(c1)c(CCN1CCOCC1)c(C)n2C(=O)c1cccc(Cl)c1Cl`, the Ratio Ki in test [4] stood at 160.
